This passage reports IC50 and Activity results from ChEMBL document CHEMBL1149897, “Acylated triterpenoid saponins from Schima noronhae and their cell growth inhibitory activity” (J Nat Prod, 2008).

What all share (type): functional, cell-based
One assay relates to HCT-116. Briefly: Cytotoxicity against human HCT116 cells after 24 hrs by fluorometric microculture assay. Conditions: HCT-116, 24 h.
For the next assay, the system named is HT-29. Briefly: Cytotoxicity against human HT29 cells after 24 hrs by fluorometric microculture assay. Conditions: HT-29, 24 h.
For a further assay, the system named is DLD-1. Briefly: Cytotoxicity against human DLD1 cells after 24 hrs by fluorometric microculture assay. The method, boiled down:
(§1)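 DLD1 grown in RPMI 1640 with 10% FBS; HeLa in IMDM with 5% FBS; both at 37 °C, 5% CO2. Cells (6 × 10^3 per well) exposed to a range of compound concentrations for 24 h at 37 °C. Medium then removed and viability read by FMCA on a fluorescence plate reader as percent of control-well fluorescence. IC50 derived; triplicate experiments.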

In another assay the test system is HeLa. Description: Cytotoxicity against human HeLa cells after 24 hrs by fluorometric microculture assay. A digest of the protocol:
as §1

Structures are written as SMILES. Active and inactive are the calls of the source. The rule behind the calls is not given here.

As for `C/C=C(/C)C(=O)O[C@H]1[C@H](OC(C)=O)C(C)(C)C[C@H]2C3=CC[C@@H]4[C@@]5(C)CC[C@H](O[C@@H]6O[C@H](C(=O)O)[C@@H](O)[C@H](O)[C@H]6O[C@@H]6O[C@@H](C)[C@H](O)[C@@H](O)[C@H]6O)C(C)(C)[C@@H]5CC[C@@]4(C)[C@]3(C)[C@@H](O)[C@@H](O)[C@]21CO`, the IC50 in the assay with HCT-116 and in the assay on HT-29 was over 40 µg/mL each time.

Turning to `C/C=C(/C)C(=O)O[C@H]1CC(C)(C)C[C@H]2C3=CC[C@@H]4[C@@]5(C)CC[C@H](O[C@@H]6O[C@H](C(=O)O)[C@@H](O)[C@H](O[C@@H]7O[C@H](CO)[C@H](O[C@@H]8O[C@@H](C)[C@H](O)[C@@H](O)[C@H]8O)[C@H](O)[C@H]7O)[C@H]6O[C@@H]6O[C@H](CO)[C@@H](O)[C@H](O)[C@H]6O)C(C)(C)[C@@H]5CC[C@@]4(C)[C@]3(C)[C@@H](O)[C@@H](O)[C@@]12CO`, the result with DLD-1 was Active. Moreover, in the assay with HeLa, inhibition was half-maximal at 5.5 µM (IC50).

Turning to `C/C=C(/C)C(=O)O[C@H]1[C@H](O)C(C)(C)C[C@H]2C3=CC[C@@H]4[C@@]5(C)CC[C@H](O[C@@H]6O[C@H](C(=O)O)[C@@H](O)[C@H](O)[C@H]6O[C@@H]6O[C@@H](C)[C@H](O)[C@@H](O)[C@H]6O)C(C)(C)[C@@H]5CC[C@@]4(C)[C@]3(C)[C@@H](O)[C@@H](O)[C@]21CO`, the IC50 in the assay with HCT-116 and in the assay on HT-29 was over 40 µg/mL each time.

For `C/C=C(/C)C(=O)O[C@H]1CC(C)(C)C[C@H]2C3=CC[C@@H]4[C@@]5(C)CC[C@H](O[C@@H]6O[C@H](C(=O)O)[C@@H](O)[C@H](O[C@@H]7O[C@H](CO)[C@H](O[C@@H]8O[C@@H](C)[C@H](O)[C@@H](O)[C@H]8O)[C@H](O)[C@H]7O)[C@H]6O[C@@H]6O[C@H](CO)[C@@H](O)[C@H](O)[C@H]6O)C(C)(C)[C@@H]5CC[C@@]4(C)[C@]3(C)CC[C@@]12CO`, the result in the assay with DLD-1 was Active. This compound returned an IC50 in the assay with HeLa of 3.8 µM.

In the case of `C/C=C(/C)C(=O)O[C@H]1[C@H](O)C(C)(C)C[C@H]2C3=CC[C@@H]4[C@@]5(C)CC[C@H](O[C@@H]6O[C@H](C(=O)O)[C@@H](O)[C@H](O)[C@H]6O[C@@H]6O[C@@H](C)[C@H](O)[C@@H](O)[C@H]6O)C(C)(C)[C@@H]5CC[C@@]4(C)[C@]3(C)[C@@H](O)[C@@H](O)[C@]21COC(C)=O`, the IC50 with HCT-116 and in the assay on HT-29 was over 40 µg/mL throughout.
